# Reference: the RNAGym collection of RNA variant scans (doi:10.1126/science.aae0568)
# This sample holds only a part of the variants without activity.
# B1: tRNA (parent)
# chain: GUUCCGUUGGCGUAAUGGUAACGCGUCUCCCUCCUAAGGAGAAGACUGCGGGUUCGAGUCCCGUACGGAACG
# Variants of: B1
# Assay: yeast fitness relative to wild type (ratio to wild type); higher = fitter; tRNA-Arg(CCU), competitive growth, 37 C, YPD
# Method in brief: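 Gene amplicons from the start population and from each of six end populations were read by 100-nucleotide paired-end sequencing. Those end populations came from pooled Saccharomyces cerevisiae strains carrying tRNA-Arg(CCU) gene variants at the native locus, competed in YPD at 37°C for 24 hours. Fitness relative to wild type was worked out from changes in genotype frequencies. Genotypes needed ≥ 100 starting reads, and estimates < 0.5 were set to 0.5.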
row,Variant,yeast fitness
1,G6C U16A G23C C60U,0.625
2,G6C G12A C33U A65G A70G,≤ 0.5
3,G6C G63C A69G,≤ 0.5
4,G6C U16G A20C G25A A43U G50A C55U,≤ 0.5
5,G6C U7C G9C C66U,0.546
6,G6C U16G G39C,≤ 0.5
7,G6C C24U C27G,≤ 0.5
8,G6C C22G C27G A45U A57G A70G,≤ 0.5
9,G6C G25A A43U G67C,≤ 0.5
10,G6C U13G G18A C55A,0.514
11,G6C G18C A21G A40U U47A C49U C61U A70G,≤ 0.5
12,G6C U8A A45U U53C G67A A69C,0.775
13,G6C C55U U59G A70U,≤ 0.5
14,G6C U7A C46U,0.577
15,G6C G12C A15U A21C C49U G51C U53C,≤ 0.5
16,G6C U8C C11U U19C A20U A42C A65C A69U,≤ 0.5
17,G6C U16A G18C C22G G52C G68A,≤ 0.5
18,G6C C24G C34U U53C C55G C62A,0.557
19,G6C G51A,0.791
20,G6C U8C A42G C46U C55G A65U,≤ 0.5
21,G6C G23C,0.643

row,Variant,yeast fitness
1,G6C C29G C66G,≤ 0.5
2,G6C U8C G58C A69U,0.528
3,G6C U8C A21C,≤ 0.5
4,G6C G9C U32A G38C U47A,≤ 0.5
5,G6C U7G G17C G67A,≤ 0.5
6,G6C G17A C30U A42C A65G C66G G68A,≤ 0.5
7,G6C C24U G67C,0.537
8,G6C C33U C62U,≤ 0.5
9,G6C G9A A21U U28G C34U A45C,≤ 0.5
10,G6C U8C C34G A45G A65U,≤ 0.5
11,G6C C55G A70C,≤ 0.5
12,G6C G12A U54C,0.594
13,G6C C46U,0.966
14,G6C U19C G38C G44C C46A,≤ 0.5
15,G6C G38C C60A,≤ 0.5
16,G6C U16G C46A,0.599
17,G6C U8C C27U G48A A57G,≤ 0.5
18,G6C C46G A70C,0.511
19,G6C C55G,0.695
20,G6C C55A,0.717
21,G6C G41A A43G C60U A70C,≤ 0.5

row,Variant,yeast fitness
1,G6C G10A A36U G51C A69C,0.624
2,G6C U13A C34A,≤ 0.5
3,G6C G10A A36U G63A,≤ 0.5
4,G6C U16C C46G C62U C66U,≤ 0.5
5,G6C U7A A21C A37C U47C A69C,≤ 0.5
6,G6C C29G C30U G51C C66A,0.686
7,G6C C62G,0.688
8,G6C C62U,0.879
9,G6C U7G G17C C49U G58C C61A A65U,≤ 0.5
10,G6C C33U G38C G52C C62U,≤ 0.5
11,G6C U13C C46A,0.627
12,G6C G39C A45U C61U,≤ 0.5
13,G6C G10A,0.666
14,G6C C31A A36C G44A A57U C66A,≤ 0.5
15,G6C G56A,1.03
16,G6C C34A,0.611
17,G6C C34U,0.648
18,G6C U7A C34U C61U,0.658
19,G6C U13A,0.718
20,G6C G38C A43C G51C G56C,0.526
21,G6C C29A C55A A65G,≤ 0.5

row,Variant,yeast fitness
1,G6C G25A A65G,0.595
2,G6C G50A A70U,0.633
3,G6C G58C,1.01
4,G6C C33G A36C C49A C60G A65G A70U,≤ 0.5
5,G6C C33G G38C,≤ 0.5
6,G6C C27G U28C C62G,≤ 0.5
7,G6C G25A C27G,0.591
8,G6C U13A U54A A57C,≤ 0.5
9,G6C G41A C62U,≤ 0.5
10,G6C G12C C29A,≤ 0.5
11,G6C G23A C27U A45G U64A,≤ 0.5
12,G6C C31U G39A C46G,≤ 0.5
13,G6C C29G C61U,≤ 0.5
14,G6C C22A C33G G48C,≤ 0.5
15,G6C C27U A57C A70U,0.537
16,G6C U8A G51A A65U G67A,≤ 0.5
17,G6C G50A A69U,0.682
18,G6C C24U,0.751
19,G6C C30G,0.592
20,G6C G23C C24A C66U,≤ 0.5
